Activity calls are given as the source filed them.

For orientation: half-life means the time needed for the level to fall by half in the phase considered. The term AUC denotes the area under the concentration-time curve, a measure of exposure. Low readings indicate less exposure, high ones more exposure. Usually clearance stands for the volume of plasma or blood freed of the substance per unit of time. High values mean efficient removal, low ones inefficient removal. The term bioavailability denotes the share of a dose that reaches the circulation, judged against a reference dose that is usually intravenous. A high value points to much systemic uptake. What is called Tmax is the time at which the peak concentration occurs. What is called Cmax is the highest concentration seen after dosing.

Data set [1] concerns Cerebral cortex. The data set is described as follows: Protective effect against glutamate-induced neurotoxicity in fetal rat cerebral cortex at 1 uM after 24 hrs. It is filed as functional, tissue-based. The procedure, abridged: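 Primary cortical neurons from fetal Wistar rats (17–19 days gestation), used after 11–15 days in vitro; cytosine arabinoside 10 µM added at day 6. Compound present 1 h before, during and 24 h after 10 min exposure to 500 µM Glu. Viability by trypan blue exclusion (>200 cells/coverslip, five coverslips), % unstained cells; means ± SEM.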

Data set [2] is described as follows: Half life in Sprague-Dawley rat at 1 mg/kg, iv. It is filed as ADME, organism-based. Also noted: dose 1 mg/kg, route intravenous. The settings on record: in vivo. In outline:
(§1)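 Fasted SD rats (n = 3, 290–260 g) given 1 mg/kg iv, dosing solution 1 mg/ml in 30% DMSO/5% glucose. Blood sampled at 0.25, 0.5, 1, 2, 4, 6 and 8 h. Plasma (0.1 ml) mixed with MeOH/HClO4 (500:1, 0.2 ml), centrifuged 12,000 rpm for 5 min and filtered. Plasma PK parameters derived from these samples.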

The nature of data set [3]: AUC in Sprague-Dawley rat at 1 mg/kg, iv. The settings on record: plasma. Also noted: dose 1 mg/kg, route intravenous. It is filed as ADME, organism-based. The procedure, abridged: as §1
Data set [4] is described as follows: Total clearance in Sprague-Dawley rat at 1 mg/kg, iv. It is filed as ADME, organism-based. Also noted: dose 1 mg/kg, route intravenous. The following applies: in vivo. The procedure, abridged:
as §1

Data set [5] is described as follows: Volume of distribution at steady state in Sprague-Dawley rat at 1 mg/kg, iv. It is filed as ADME, organism-based. Set-up: dose 1 mg/kg, route intravenous. The following applies: in vivo, read-out: Vdss. The procedure, abridged:
as §1

The subject of data set [6] is Cerebral cortex. The data set is described as follows: Protective effect against glutamate-induced neurotoxicity in fetal rat cerebral cortex after 24 hrs. It is filed as functional, tissue-based. The procedure, abridged:
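Wistar fetal rat cortical neurons (E17–19) grown on polyethyleneimine-coated coverslips, 10 µM cytosine arabinoside added from day 6, used at 11–15 DIV. Exposed to 500 µM Glu for 10 min; compound present 1 h before, during and 24 h after. Viability by trypan blue exclusion, >200 cells per coverslip, five coverslips, mean ± SEM.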

The nature of data set [7]: AUC in Sprague-Dawley rat at 5 mg/kg, po. It is filed as ADME, organism-based. Also noted: dose 5 mg/kg, route oral. The settings on record: plasma. The procedure, abridged:
(§2)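 Fasted SD rats (n = 3) dosed orally at 5 mg/kg, 1 mg/ml in 0.5% methyl cellulose. Plasma sampled at 0.25, 0.5, 1, 2, 4, 6 and 8 h. Plasma (0.1 ml) deproteinized with MeOH/HClO4 (500:1, 0.2 ml), spun 12,000 rpm for 5 min, filtered. Bioavailability set against the 1 mg/kg iv dosing.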

Data set [8] is described as follows: Ratio of drug level in brain to plasma in Sprague-Dawley rat at 1 mg/kg, iv after 0.5 hr. It is filed as ADME, organism-based. The settings on record: read-out: BPR. Set-up: dose 1 mg/kg, route intravenous. The procedure, abridged: (§3)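 SD rats (n = 3, fasted) given 1 mg/kg iv in 30% DMSO/5% glucose. Brain and blood taken at 0.5 and 2 h. Brain homogenized (20% saline). Brain homogenate or plasma (0.1 ml) treated with MeOH/HClO4 (500:1, 0.2 ml), centrifuged 12,000 rpm for 5 min, filtered. Brain-to-plasma concentration ratio calculated.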

The nature of data set [9]: Half life in Sprague-Dawley rat at 5 mg/kg, po. It is filed as ADME, organism-based. Also noted: dose 5 mg/kg, route oral. The settings on record: in vivo. The procedure, abridged:
as §2

Data set [10] can be described thus: Oral bioavailability in Sprague-Dawley rat at 5 mg/kg. It is filed as ADME, organism-based. The settings on record: in vivo. The procedure, abridged: as §2
Data set [11] is described as follows: Tmax in Sprague-Dawley rat at 5 mg/kg, po. Set-up: dose 5 mg/kg, route oral. It is filed as ADME, organism-based. The following applies: in vivo. In outline: as §2
Data set [12] in a line: Cmax in Sprague-Dawley rat at 5 mg/kg, po. It is filed as ADME, organism-based. The settings on record: in vivo. Also noted: dose 5 mg/kg, route oral. In outline: as §2
A short description of data set [13]: Ratio of drug level in brain to plasma in Sprague-Dawley rat at 1 mg/kg, iv after 2 hrs. It is filed as ADME, organism-based. Set-up: dose 1 mg/kg, route intravenous. The settings on record: read-out: BPR. In outline: as §3

Take `C[C@]12N[C@H](Cc3ccccc31)c1ccccc12`: in the data set with Cerebral cortex [1], the outcome was Active.

In the case of `C[S@+]([O-])C[C@H]1[C@H]2CC[C@@]3(CC[C@H]4[C@@](C)(CCC[C@]4(C)C(=O)O)[C@@H]3C2)[C@@H]1O` [SEROFENDIC ACID A], the half-life in data set [2] was 28.8 min. In data set [3], this molecule had an AUC of 1950 ng·h/mL. This molecule had a clearance in data set [4] of 8.67 mL/min/kg. In data set [5], the Vd was determined as 0.33 L/kg. Further, the outcome in the data set with Cerebral cortex [6] was Active.

Turning to `C[S@@+]([O-])C[C@H]1[C@H]2CC[C@@]3(CC[C@H]4[C@@](C)(CCC[C@]4(C)C(=O)O)[C@@H]3C2)[C@@H]1O` [SEROFENDIC ACID B], the figures for the half-life in data set [2] and in [9] were 39 min and 234 min, respectively. Also, the AUC in [7] came to 5640 ng·h/mL; in data set [3], 2780 ng·h/mL. The Kp at 0.5 h in [8] turned out to be 0.021. Further, the clearance in data set [4] is 6 mL/min/kg. In addition, in data set [5], the Vd is 0.33 L/kg. The molecule further yielded a bioavailability in data set [10] of 41%. In the data set on Cerebral cortex [6], the outcome was Active. The time to peak (Tmax) in data set [11] worked out at 19.8 min. In [12], this molecule yielded a Cmax of 2050 ng/mL.

`COC(=O)[C@@]1(C)CCC[C@@]2(C)[C@@H]3C[C@@H]4CC[C@@]3(CC[C@@H]21)[C@H](O)[C@H]4C[S+](C)[O-]` (stereo partly drawn) [SEROFENDIC ACID METHYLESTER] showed a half-life in data set [2] of 33 min. Besides, in data set [3], the exposure (AUC) worked out at 1440 ng·h/mL. Also, the Kp at 0.5 h in data set [8] was 2.2. Besides, in [4], the clearance was 14.7 mL/min/kg. Moreover, in data set [5], the Vd was found to be 0.57 L/kg. Moreover, the Kp at 2 h in [13] turned out to be 2.21.

Values taken from ChEMBL document CHEMBL1139827, “Synthesis and pharmacological profile of serofendic acids A and B” (Bioorg Med Chem, 2007).
